Data set [1] concerns A-375. The data set is described as follows: Photocytotoxicity against human A375 cells assessed as cell viability after 24 hrs in presence of light irradiation by MTT assay. The note with it: A-375, light or radiation study. In kind it is functional, cell-based. An outline of the steps:
(§1)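 A375 (DMEM) or OE19 (RPMI 1640) cells were plated overnight and given sensitizer at 1 nM–10 μM, diluted from a 1 mg/mL DMSO stock, with a 1% DMSO vehicle control. After 24 h dark incubation at 37 °C, cells were PBS-washed and refed.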
(Formazan colour is commonly taken as a measure of viable cells.)

Data set [2] has as its system OE19. The data set is described as follows: Photocytotoxicity against human OE19 cells assessed as cell viability after 24 hrs in presence of light irradiation by MTT assay. The format is functional, cell-based. The note with it: OE19, light or radiation study. The method in brief:
as §1

The test system of data set [3] is OE19. The data set is described as follows: Cytotoxicity against human OE19 cells assessed as cell viability measured after 24 hrs by MTT assay. In kind it is cell-based. The note with it: OE19, 24 h. An outline of the steps:
(§2)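 Dark control run in A375 (DMEM) or OE19 (RPMI 1640) cells, plated overnight. Sensitizers were diluted from a 1 mg/mL DMSO stock and given at 1 nM–10 μM, with a 1% DMSO vehicle control. Cells were incubated 24 h at 37 °C in the dark, PBS-washed, refed and not irradiated. Read-out was MTT (0.5 mg/mL, 4 h) with formazan dissolved in HCl/isopropanol, as % of vehicle; IC50 taken from dose–response curves.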

Data set [4] is described as follows: Drug uptake in human A375 cells at 500 nM incubated for 24 hrs by fluorescence emission spectroscopic analysis. The format is ADME, cell-based. The note with it: a-375, 24 h, 0.5 µM. The method in brief:
(§3)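 Cells (5 × 10^5) were exposed to 500 nM sensitizer for 24 h in the dark, then PBS-washed, disrupted in DMSO, scraped and centrifuged. Supernatant fluorescence was read with excitation at 405 and 420 nm. Intracellular concentration was calculated from a calibration curve of each sensitizer in DMSO; mean ± SE.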

The test system of data set [5] is A-375. The data set is described as follows: Cytotoxicity against human A375 cells assessed as cell viability measured after 24 hrs by MTT assay. The format is cell-based. The following applies: A-375, 24 h. An outline of the steps: as §2
A short description of data set [6]: Drug uptake in human OE19 cells at 500 nM incubated for 24 hrs by fluorescence emission spectroscopic analysis. In kind it is ADME, cell-based. The note with it: oe19, 24 h, 0.5 µM. The method in brief:
as §3

Some results are limits rather than exact numbers.

In general, IC50 refers to the concentration at which inhibition is half-maximal. Take `OCc1nn2c(c1CO)CC1c3nc(c(-c4c(F)c(F)cc(F)c4F)c4ccc([nH]4)c(-c4c(F)c(F)cc(F)c4F)c4nc(c(-c5c(F)c(F)cc(F)c5F)c5ccc([nH]5)c3-c3c(F)c(F)cc(F)c3F)C=C4)C1C2` (stereo not given): the IC50 with A-375 [1] is 0.072 µM; in the data set on OE19 [2], 0.056 µM; in the data set on OE19 [3], > 10 µM; with A-375 [5], > 10 µM. In data set [4], the Drug uptake was 128 nM.
For the molecule `OCCOCCNc1c(F)c(F)c(-c2c3nc(c(-c4c(F)c(F)c(NCCOCCO)c(F)c4F)c4ccc([nH]4)c(-c4c(F)c(F)c(NCCOCCO)c(F)c4F)c4nc(c(-c5c(F)c(F)c(NCCOCCO)c(F)c5F)c5ccc2[nH]5)C2Cc5c(CO)c(CO)nn5CC42)C=C3)c(F)c1F` (stereo not given), the IC50 in the data set on A-375 [1] was 0.013 µM; in the data set with OE19 [2] it was 0.027 µM; in the data set with OE19 [3], > 10 µM; in the data set with A-375 [5], > 10 µM. For the same molecule, the Drug uptake in data set [6] is given as 202 nM; in data set [4] it was 254 nM.
With `COC(=O)c1nn2c(c1C(=O)OC)CC1c3nc(c(-c4c(F)c(F)c(F)c(F)c4F)c4ccc([nH]4)c(-c4c(F)c(F)c(F)c(F)c4F)c4nc(c(-c5c(F)c(F)c(F)c(F)c5F)c5ccc([nH]5)c3-c3c(F)c(F)c(F)c(F)c3F)C=C4)C1C2` (stereo not given), the IC50 was 6.68 µM with A-375 [1], 5.61 µM with OE19 [2], > 10 µM in the data set with OE19 [3] and > 10 µM with A-375 [5].
`COC(=O)c1nn2c(c1C(=O)OC)CC1c3nc(c(-c4c(F)c(F)c(NCCOCCO)c(F)c4F)c4ccc([nH]4)c(-c4c(F)c(F)c(NCCOCCO)c(F)c4F)c4nc(c(-c5c(F)c(F)c(NCCOCCO)c(F)c5F)c5ccc([nH]5)c3-c3c(F)c(F)c(NCCOCCO)c(F)c3F)C=C4)C1C2` (stereo not given): the IC50 in the data set with A-375 [1] was 0.913 µM; with OE19 [2], 0.105 µM; in the data set with OE19 [3], > 10 µM; in the data set on A-375 [5], > 10 µM. The same molecule showed a Drug uptake in data set [4] of 148 nM.

The record behind these values is ChEMBL document CHEMBL4732031, “Novel fluorinated ring-fused chlorins as promising PDT agents against melanoma and esophagus cancer” (RSC Med Chem, 2021).
